# Hits are enriched below; roughly 4.5% of the tested compounds scored in any of these assays.
# TAAR1 antag – antagonists of human TAAR1; Q96RJ0; CHO RD-HGA16 TAAR1, Fluo-8 calcium fluorescence, antagonist; inhibition, % at 3 µM; 1.5% of 360,000 active; AID 624466;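 active means inhibition above a per-plate cutoff, the mean inhibition of test compounds on that plate plus 3 SD, cut at about 49% in these data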;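 further: 0% = DMSO plus EC80 beta-PEA response and 100% = DMSO alone without agonist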
# Target sequence (Q96RJ0 whole entry, looked up): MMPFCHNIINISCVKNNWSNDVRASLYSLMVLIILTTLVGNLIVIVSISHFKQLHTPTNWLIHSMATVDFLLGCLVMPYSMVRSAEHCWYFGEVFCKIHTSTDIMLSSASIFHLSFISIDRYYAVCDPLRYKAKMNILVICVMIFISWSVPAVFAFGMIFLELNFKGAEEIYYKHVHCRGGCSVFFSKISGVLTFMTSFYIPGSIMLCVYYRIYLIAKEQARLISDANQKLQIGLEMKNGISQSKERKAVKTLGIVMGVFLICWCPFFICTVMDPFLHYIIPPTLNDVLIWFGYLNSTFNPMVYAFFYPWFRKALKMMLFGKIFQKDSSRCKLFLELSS
#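 System: CHO RD-HGA16 cells bearing hTAAR1. Reagent: EC80 β-phenethylamine stimulus. Schedule: seeding 17-24 h prior, 75-min 37 °C, 30-min RT dye loading. Signal: Fluo-8 intracellular calcium dye fluorescence, real-time kinetic reads. Read-out: % inhibition from peak post-agonist over basal fluorescence ratio. Benchmarks: vehicle wells and EC80 agonist wells. Replicates: n of 1.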
# OX1R antag-1 – human HCRTR1 antagonism; O43613; CHO/OX1R cells, Fluo-8 calcium fluorescence, orexin A; inhibition, % at 5 µM; 0.43% of 330,000 active;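 active means inhibition above its plate's threshold, mean inhibition of all tested compounds on the plate plus 3 SD, cut at about 37% in these data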;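 further: 0% = orexin A challenge wells and 100% = SB-334867-A antagonist wells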
# CHO parental Ca – counter-screen for OX1R antagonists: effect in parental CHO cells; 0.63% of 330,000 active; parental CHO-K1, ATP-induced calcium, Fluo-8 fluorescence; inhibition, % at 5.6 µM;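 active means inhibition above that plate's mean sample inhibition plus 3 SD, cut at about 26% in these data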;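 further: 0% = ATP-challenged DMSO wells and 100% = DMSO wells without ATP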
#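 Assay system – parental CHO cells · Reagent – ATP stimulus · Detection – intracellular calcium via Fluo-8 no-wash fluorescent dye · Evaluation – percent inhibition of ATP-evoked calcium rise, normalized to controls · Controls – ATP wells versus no-ATP DMSO wells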
# GPR7 antag – human neuropeptides B/W receptor 1 antagonism; P48145; GPR7-expressing cells, fluorescence antagonist assay; inhibition, % at 4.4 µM; 1.1% of 290,000 active; in the data active means inhibition above about 16%, passing the limit was not always enough;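 further: cells stimulated with the agonist NPW; 0% = agonist with vehicle and 100% = vehicle without agonist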
# Target sequence (P48145 whole entry, looked up): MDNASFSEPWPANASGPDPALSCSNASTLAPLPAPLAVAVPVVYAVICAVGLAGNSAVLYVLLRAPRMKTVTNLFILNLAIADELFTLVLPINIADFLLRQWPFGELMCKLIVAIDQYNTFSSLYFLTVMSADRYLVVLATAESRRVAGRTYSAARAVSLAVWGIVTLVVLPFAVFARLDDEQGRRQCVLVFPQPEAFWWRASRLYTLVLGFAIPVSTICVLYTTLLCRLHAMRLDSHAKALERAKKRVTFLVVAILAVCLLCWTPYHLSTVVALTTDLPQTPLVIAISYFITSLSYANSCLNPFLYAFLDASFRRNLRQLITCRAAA
# TAAR1 ag – human TAAR1 agonism; CHO RD-HGA16 TAAR1, Fluo-8 calcium fluorescence; vehicle wells 0%, saturating PEA agonist 100%; activation, % at 3 µM; 0.99% of 360,000 active;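 active means activation above the mean activation of all test compounds in the run plus 3 SD, cut at about 38% in these data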
#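 Signal – calcium-sensitive Fluo-8 signal, excitation 470-495, emission 515-575 nm · System – RD-HGA16 (CHO) cells co-expressing Gα16 and hTAAR1 · Incubation – 17-24 h seeding, 75 min 37 °C dye, 30 min RT · Compound dosing – 3 µM single concentration · Repeats – no replicates (n 1)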
# OX1R antag-2 – OX1R (human) antagonism. O43613. OX1R-expressing cells, FRET antagonist read-out. inhibition, % at 6.6 µM. 1.8% of 330,000 active. AID 485270; in the data active means inhibition mostly above about 38%, no sharp cut-off; inactive means mostly below about 40%;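 further: 0% = agonist challenge alone and 100% = reference antagonist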
# nonsel antag count – nonselective antagonist in TAAR1 antagonist counter-screen | shares compounds with TAAR1 antag | counterscreen cell line, calcium fluorescence, antagonist mode | inhibition, % at 3 µM | 77% of 2,400 active; in the data active means inhibition above about 22%;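 further: CHO-Ga16 host cells stimulated with ATP at an EC80 level; 0% = agonist EC80 plus vehicle and 100% = vehicle without agonist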
# TAAR1 ant conf – human TAAR1 antagonism, confirmed | 40% of 2,400 active | AID 651785 | inhibition, % at 3 µM | TAAR1-expressing cells, fluorescence antagonist read-out | shares compounds with TAAR1 antag; in the data active means inhibition above about 49%;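 further: CHO-Ga16 host cells challenged with agonist PEA near its EC80; 0% = agonist at EC80 plus vehicle and 100% = vehicle with no agonist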
# Ga16 nonsel ag – nonselective Ga16 agonism, counter-screen; 18% of 2,400 active; activation, % at 3 µM; AID 651953; Ga16-expressing cells, calcium fluorescence, agonist counterscreen; shares compounds with TAAR1 antag; in the data active means activation above about 12%;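 further: 0% = vehicle wells and 100% = saturating stimulus response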
# TAAR1 ag counter – counter-screen for human TAAR1 antagonists: TAAR1 agonists; 2% of 2,400 active; shares compounds with TAAR1 antag; hTAAR1 cell line, fluorescence activation, agonist mode; activation, % at 3 µM; AID 651955; in the data active means activation above about 37%;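 further: CHO cells stably expressing TAAR1 with calcium dye readout; 0% = DMSO vehicle and 100% = full agonist response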
# * marks the source's active call; other numbers are inactive results; / = not tested or not shown.
SMILES,TAAR1 antag,OX1R antag-1,CHO parental Ca,GPR7 antag,TAAR1 ag,OX1R antag-2,nonsel antag count,TAAR1 ant conf,Ga16 nonsel ag,TAAR1 ag counter
Cc1ccc(C)c(OCCC(=O)Nc2ccccc2C(=O)NC2CC2)c1,-25,-23,-27,/,3,22,/,/,/,/
C[C@@]12C(=O)N(Cc3ccc(-c4ccccc4)cc3)CC(=O)N1[C@H](/C=C/c1ccccc1)[C@@H]1C(=O)N(c3ccccc3)C(=O)[C@@H]12,54*,-26,-22,-2,10,12,30*,30,3,4
Cc1nnc(NC(=O)CSc2nnc(CNC(=O)c3ccccc3F)n2C(C)C)s1,5,/,/,/,1,/,/,/,/,/
CCCCNc1nc(-c2ccccc2)nc(-n2ccnc2)n1,11,-23,-14,-7,1,32,/,/,/,/
COc1cccc(CN(C)C(=O)c2ccccc2Sc2ccccc2C#N)c1,21,-21,-18,8,3,24,/,/,/,/
Cc1ccccc1N1CCN(C2CCCN(C(=O)c3cn4cccc(C)c4n3)C2)CC1 (stereo not drawn),57*,/,/,-34,14,/,30*,41,9,8
COc1ccc(CN2CCN(C(=O)c3cc(-c4cccnc4)nc4ccc(Cl)cc34)CC2)c(OC)c1OC,72*,-30,-19,-3,18,17,32*,54*,8,7
Cc1cc2c(c(=O)n1Cc1ccccn1)C(c1ccc3c(c1)OCO3)C(C#N)=C(N)O2 (stereo not drawn),106*,-10,-4,5,5,8,10,12,4,1
O=C(c1ccc2c(=O)n(CCc3ccccc3)c(=O)[nH]c2c1)N1CCN(c2ccc(F)cc2)CC1,58*,7,-4,-14,9,9,29*,45,6,10
CC(=O)c1ccc(N2CCN(C(=O)c3cc(-c4cccnc4)nc4ccc(Br)cc34)CC2)cc1,76*,-9,-10,-5,25,5,27*,49*,13*,21
O=C(C(Sc1ccccc1)c1ccccc1)N1CCN(c2ccccc2F)CC1 (stereo not drawn),50*,-15,-17,14,6,28,17,36,7,8
O=C(c1cc(-c2ccncc2)nc2ccc(Cl)cc12)N1CCN(Cc2ccc3c(c2)OCO3)CC1,58*,-15,-15,-2,20,4,32*,53*,10,10
Cc1nn(-c2ccccc2)c(C)c1NC(=O)COC(=O)c1ccc(Cl)c(N)c1,72*,-10,-7,/,17,22,30*,50*,12*,12
C[C@@H]1CN([C@@H](C)CO)C(=O)c2cc(Br)cnc2O[C@H]1CN(C)Cc1cccc(C(=O)O)c1,-11,/,/,/,7,/,/,/,/,/
O=C(Nc1ccc(S(=O)(=O)N2CCCCC2c2cccnc2)cc1)c1ccccc1F (stereo not drawn),56*,-10,-10,7,12,39,27*,34,10,9
Cc1ccccc1S(=O)(=O)Oc1ccc2ccc(O)cc2c1,66*,4,22,9,3,13,30*,45,5,7
CN(C(=O)c1cccc(NC(=O)Cc2ccc(NC(=O)C3CCCN(C(=O)C4CCC4)C3)cc2)c1)C1CCCCC1 (stereo not drawn),28,/,/,/,0,/,/,/,/,/
CC1CCC(C(C)C)C(OC(=O)CSc2nc(N)cc(=O)[nH]2)C1 (stereo not drawn),-7,-19,-21,-1,6,5,/,/,/,/
CN(C)S(=O)(=O)N1CCC(Oc2cccc(C(=O)NCCC3=CCCCC3)c2)CC1,81*,-7,1,21,13,37,43*,60*,13*,8
CCN=C1SC(C(=O)Nc2ccc(Cl)c(Cl)c2)CC(=O)N1CC (stereo not drawn),80*,-5,-2,-5,28,10,44*,66*,13*,15
CNC[C@H]1Oc2cc(Br)ccc2S(=O)(=O)N([C@@H](C)CO)C[C@@H]1C,-2,/,/,/,3,/,/,/,/,/
N#CC1=C(N)NC(SCC(=O)c2ccccc2)=C(C#N)C12CCCC2,56*,7,-8,-4,12,27,34*,45,13*,12
O=C(Cc1n[nH]c(=O)c2ccccc12)OCC(=O)N(Cc1ccccc1)Cc1ccccc1,57*,-31,-10,13,4,12,21,38,4,3
COc1cccc(NC(=O)CN(C)C(=O)c2cc(-c3ccccc3)nc3ccc(C)cc23)c1,74*,/,/,/,11,/,40*,61*,10,7
CC(O)[C@H]1CNC(=O)C(=O)N1CCc1cc(C(F)(F)F)cc(C(F)(F)F)c1 (stereo partly drawn),0,-18,-2,/,4,21,/,/,/,/
SMILES,TAAR1 antag,OX1R antag-1,CHO parental Ca,GPR7 antag,TAAR1 ag,OX1R antag-2,nonsel antag count,TAAR1 ant conf,Ga16 nonsel ag,TAAR1 ag counter
COc1ccc(-c2cn(CC[C@@H]3CC[C@H](NC(=O)Cc4ccccn4)[C@@H](CO)O3)nn2)cc1,-4,/,/,/,1,/,/,/,/,/
OC[C@@H]1CN(Cc2cccc(C(F)(F)F)c2)C[C@H](n2cnc3c(NCc4ccc(F)cc4)ncnc32)O1,30,/,/,/,8,/,/,/,/,/
CCOC(=O)N1CCN(C(=O)c2cc(COc3cccc(C(C)=O)c3)on2)CC1,-4,-19,-4,-1,8,7,/,/,/,/
Cc1noc(C)c1NC(=O)N(C)C[C@H]1Oc2ccc(NC(=O)Cn3cnnn3)cc2C(=O)N([C@H](C)CO)C[C@@H]1C,6,2,-2,/,2,-1,/,/,/,/
CC(C)(C)OC(=O)NCCCCCNC(=O)c1[nH]cnc1C(=O)Nc1ccc(Cl)cc1,55*,-27,-12,/,15,-1,27*,42,5,3
Fc1cc2[nH]c(=S)[nH]c2c(Br)c1N1CCSCC1,-1,-6,-7,-14,0,-4,/,/,/,/
COc1ccc(CCNc2oc(Cc3ccccc3)nc2C#N)cc1OC,27,-26,-20,9,2,30,/,/,/,/
O=C(NCc1ccc(Cl)cc1Cl)C(=O)N1CCCCC1,0,-18,-13,9,-1,7,/,/,/,/
Nc1ccc(-c2nc3ccc(N)cc3[nH]2)cc1,9,-1,5,1,13,9,/,/,/,/
